Measurements as given in ChEMBL document CHEMBL2384939, “Synthesis of pyrazolo[1,5-a]pyrimidine linked aminobenzothiazole conjugates as potential anticancer agents” (Bioorg Med Chem Lett, 2013).
The source made the active and inactive calls. No cut-off for these calls is given here.

Assays:
SF-295 = experiment: Cytotoxicity against human SF295 cells after 48 hrs by MTT assay; type: functional; conditions: SF-295, 48 h
A549 [1] = experiment: Induction of apoptosis in human A549 cells assessed as nuclear fragmentation at 2 uM after 48 hrs by Hoechst staining assay; type: functional, cell-based
Method in brief: (§1)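 A549 cells (10,000 per 18-mm coverslip) grown 24 h, then given 2 µM compound for 48 h, with 0.001% DMSO vehicle and roscovitine controls. Hoechst 33258 (0.5 mg/mL) in 4% paraformaldehyde was added for 30 min. Randomly chosen fields were imaged by fluorescence microscopy and apoptotic cells scored manually by cytoplasmic condensation, apoptotic bodies and nuclear fragmentation.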

SK-MEL-5 = experiment: Cytotoxicity against human SK-MEL-5 cells after 48 hrs by MTT assay; type: functional; conditions: SK-MEL-5, 48 h
A549 [2] = experiment: Cell cycle arrest at human A549 cells assessed as accumulation at S phase at 1 uM after 48 hrs by propidium iodide-staining-based FACS flow cytometric analysis (reference value: 4.48%); type: functional
A549 [3] = experiment: Induction of apoptosis in human A549 cells assessed as formation of apoptotic bodies at 2 uM after 48 hrs by Hoechst staining assay; type: functional, cell-based; method in brief: as §1
LOX IMVI = experiment: Cytotoxicity against human LOXIMVI cells after 48 hrs by MTT assay; type: functional
A549 [4] = experiment: Cell cycle arrest at human A549 cells assessed as accumulation at sub G1 phase at 2 uM after 48 hrs by propidium iodide-staining-based FACS flow cytometric analysis (reference value: 1.02%); type: functional
SNB-75 = experiment: Cytotoxicity against human SNB75 cells after 48 hrs by MTT assay; type: functional; conditions: SNB-75, 48 h
UACC-62 = experiment: Cytotoxicity against human UACC62 cells after 48 hrs by MTT assay; type: functional; conditions: UACC-62, 48 h
HOP-62 = experiment: Cytotoxicity against human HOP62 cells after 48 hrs by MTT assay; type: functional; conditions: HOP-62, 48 h
NCI-H522 = experiment: Cytotoxicity against human NCI-H522 cells after 48 hrs by MTT assay; type: functional; conditions: NCI-H522, 48 h
A498 = experiment: Cytotoxicity against human A498 cells after 48 hrs by MTT assay; type: functional; conditions: A498, 48 h
A549 [5] = experiment: Induction of apoptosis in human A549 cells assessed as cytoplasmic condensation at 2 uM after 48 hrs by Hoechst staining assay; type: functional, cell-based; method in brief: as §1
RXF 393 = experiment: Cytotoxicity against human RXF393 cells after 48 hrs by MTT assay; type: functional; conditions: RXF 393, 48 h
NCI-H23 = experiment: Cytotoxicity against human NCI-H23 cells after 48 hrs by MTT assay; type: functional; conditions: NCI-H23, 48 h
OVCAR-3 = experiment: Cytotoxicity against human OVCAR3 cells after 48 hrs by MTT assay; type: functional; conditions: OVCAR-3, 48 h
KM12 = experiment: Cytotoxicity against human KM12 cells after 48 hrs by MTT assay; type: functional; conditions: KM12, 48 h
MDA-MB-468 = experiment: Cytotoxicity against human MDA-MB-468 cells after 48 hrs by MTT assay; type: functional; conditions: MDA-MB-468, 48 h
SK-MEL-28 = experiment: Cytotoxicity against human SK-MEL-28 cells after 48 hrs by MTT assay; type: functional; conditions: SK-MEL-28, 48 h
CAKI-1 = experiment: Cytotoxicity against human Caki1 cells after 48 hrs by MTT assay; type: functional; conditions: CAKI-1, 48 h
MDA-MB-435 = experiment: Cytotoxicity against human MDA-MB-435 cells after 48 hrs by MTT assay; type: functional; conditions: MDA-MB-435, 48 h
[6] = Cytotoxicity against human NCI-ADR-RES cells after 48 hrs by MTT assay; type: functional
MOLT-4 = experiment: Cytotoxicity against human MOLT4 cells after 48 hrs by MTT assay; type: functional; conditions: MOLT-4, 48 h
RPMI-8226 = experiment: Cytotoxicity against human RPMI8226 cells after 48 hrs by MTT assay; type: functional; conditions: RPMI-8226, 48 h
OVCAR-4 = experiment: Cytotoxicity against human OVCAR4 cells after 48 hrs by MTT assay; type: functional; conditions: OVCAR-4, 48 h
UO-31 = experiment: Cytotoxicity against human UO31 cells after 48 hrs by MTT assay; type: functional; conditions: UO-31, 48 h

Structure (SMILES) | GI50 (SF-295) [µM] | Activity (A549 [1]) | Activity (A549 [2]) [%] | Activity (A549 [3]) | Activity (A549 [4]) [%] | GI50 (SNB-75) [µM] | GI50 (UACC-62) [µM] | GI50 (HOP-62) [µM] | GI50 (NCI-H522) [µM] | GI50 (A498) [µM] | Activity (A549 [5]) | GI50 (RXF 393) [µM] | GI50 (NCI-H23) [µM] | GI50 (OVCAR-3) [µM] | GI50 (MDA-MB-468) [µM] | also measured
COc1cc(-c2cc(C(=O)Nc3nc4ccccc4s3)nc3cc(-c4ccccc4)nn23)cc(OC)c1OC | 10.6 | Active | 5.9 | Active | 9.05 | 2.7 | 14.4 | 9.8 | 1.9 | 9.2 | Active | 6.2 | 11.5 | 13.3 | 13.9 | GI50 (SK-MEL-5): 13.8 µM; GI50 (LOX IMVI): 5.5 µM; GI50 (KM12): 22 µM; GI50 (SK-MEL-28): 3.3 µM; GI50 (CAKI-1): 53.7 µM; GI50 (MDA-MB-435): 2.6 µM; GI50 [6]: 19.6 µM
O=C(Nc1nc2ccccc2s1)c1cc(-c2ccc(F)cc2)n2nc(-c3ccccc3)cc2n1 | 4.1 | Active | 6.1 | Active | 3.75 | 1.7 | 3.7 | 2.2 | 2.5 | 1.8 | Active | 2.5 | 2.8 | 1.9 | 5.1 | GI50 (MOLT-4): 21 µM; GI50 (RPMI-8226): 5.5 µM; GI50 (OVCAR-4): 1.8 µM; GI50 (UO-31): 1.9 µM
